For test [1], the target named is human 20S proteasome caspase-like (C-L, β1) site (Homo sapiens, UniProt P28072+Q99436). Description: Fluorogenic assay for 20S human proteasome inhibition, caspase-like site. The class given is biochemical.
The target of another test is human FAS-TE (Homo sapiens, UniProt P49327). Description: Fluorogenic assay for human FAS-TE inhibition. In kind it is biochemical. Particulars: for reduction (drop) of FAS-TE activity: compared to 21.
Test [2] deals with human 20S proteasome trypsin-like (T-L, β2) site (Homo sapiens, UniProt P49720+Q99436). Description: Fluorogenic assay for 20S human proteasome inhibition, trypsin-like site. In kind it is biochemical.
For test [3], the target named is ChT-L (proteasome beta-5, PSB-5) (Homo sapiens, UniProt P20618+P28074). The test can be described thus: Activity-based in situ competitive labelling against ABPP probe 28, ChT-L. In kind it is cell-based. As to conditions: MCF-7 cells, 30 min preincubation with inhibitor, then 10 µM probe 28 for 30 min.
The next test has as its target FAS (Homo sapiens, UniProt P49327). Description: Activity-based in situ competitive labelling against ABPP probe 28, FAS band. In kind it is cell-based. As to conditions: MCF-7 cells, 30 min preincubation with inhibitor, then 10 µM probe 28 for 30 min. The method in brief:
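Cells at 80–90% confluency were washed and given serum-free medium with test compound (10–100 µM; 1, 2.5, 5, 10-fold excess over probe) or DMSO, 30 min at 37 °C, 5% CO2. Alkyne probe was added (10 µM final) for 30 min. Soluble lysate (1% NP-40/1% deoxycholate, ~1.0 mg/mL) was clicked to TAMRA-N3 (100 µM; 1 mM CuSO4, 1 mM TCEP, 100 µM TBTA) for 1–1.5 h, RT, dark. Read-out: 10% SDS-PAGE, in-gel fluorescence.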

The target of test [4] is human 20S proteasome chymotrypsin-like (ChT-L, β5) site (Homo sapiens, UniProt P20618+P28074). Description: Fluorogenic assay for 20S human proteasome inhibition, chymotrypsin-like site. The class given is biochemical. As to conditions: compared to the diastereomeric β-lactone 21.

Each structure is given as a SMILES string. A value given as a limit tells only on which side of the number the result lay.

Sequence of human FAS-TE (P49327 2207-2511 limits assumed): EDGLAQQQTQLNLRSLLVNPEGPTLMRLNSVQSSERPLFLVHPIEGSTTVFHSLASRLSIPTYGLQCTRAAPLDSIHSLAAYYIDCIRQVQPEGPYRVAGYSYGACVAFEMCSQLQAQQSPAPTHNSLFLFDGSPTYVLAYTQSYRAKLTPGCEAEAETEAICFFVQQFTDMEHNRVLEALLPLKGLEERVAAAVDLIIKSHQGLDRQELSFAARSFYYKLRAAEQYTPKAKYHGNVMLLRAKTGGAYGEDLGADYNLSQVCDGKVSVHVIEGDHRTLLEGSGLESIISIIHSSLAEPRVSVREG
Sequence of FAS (P49327 whole entry): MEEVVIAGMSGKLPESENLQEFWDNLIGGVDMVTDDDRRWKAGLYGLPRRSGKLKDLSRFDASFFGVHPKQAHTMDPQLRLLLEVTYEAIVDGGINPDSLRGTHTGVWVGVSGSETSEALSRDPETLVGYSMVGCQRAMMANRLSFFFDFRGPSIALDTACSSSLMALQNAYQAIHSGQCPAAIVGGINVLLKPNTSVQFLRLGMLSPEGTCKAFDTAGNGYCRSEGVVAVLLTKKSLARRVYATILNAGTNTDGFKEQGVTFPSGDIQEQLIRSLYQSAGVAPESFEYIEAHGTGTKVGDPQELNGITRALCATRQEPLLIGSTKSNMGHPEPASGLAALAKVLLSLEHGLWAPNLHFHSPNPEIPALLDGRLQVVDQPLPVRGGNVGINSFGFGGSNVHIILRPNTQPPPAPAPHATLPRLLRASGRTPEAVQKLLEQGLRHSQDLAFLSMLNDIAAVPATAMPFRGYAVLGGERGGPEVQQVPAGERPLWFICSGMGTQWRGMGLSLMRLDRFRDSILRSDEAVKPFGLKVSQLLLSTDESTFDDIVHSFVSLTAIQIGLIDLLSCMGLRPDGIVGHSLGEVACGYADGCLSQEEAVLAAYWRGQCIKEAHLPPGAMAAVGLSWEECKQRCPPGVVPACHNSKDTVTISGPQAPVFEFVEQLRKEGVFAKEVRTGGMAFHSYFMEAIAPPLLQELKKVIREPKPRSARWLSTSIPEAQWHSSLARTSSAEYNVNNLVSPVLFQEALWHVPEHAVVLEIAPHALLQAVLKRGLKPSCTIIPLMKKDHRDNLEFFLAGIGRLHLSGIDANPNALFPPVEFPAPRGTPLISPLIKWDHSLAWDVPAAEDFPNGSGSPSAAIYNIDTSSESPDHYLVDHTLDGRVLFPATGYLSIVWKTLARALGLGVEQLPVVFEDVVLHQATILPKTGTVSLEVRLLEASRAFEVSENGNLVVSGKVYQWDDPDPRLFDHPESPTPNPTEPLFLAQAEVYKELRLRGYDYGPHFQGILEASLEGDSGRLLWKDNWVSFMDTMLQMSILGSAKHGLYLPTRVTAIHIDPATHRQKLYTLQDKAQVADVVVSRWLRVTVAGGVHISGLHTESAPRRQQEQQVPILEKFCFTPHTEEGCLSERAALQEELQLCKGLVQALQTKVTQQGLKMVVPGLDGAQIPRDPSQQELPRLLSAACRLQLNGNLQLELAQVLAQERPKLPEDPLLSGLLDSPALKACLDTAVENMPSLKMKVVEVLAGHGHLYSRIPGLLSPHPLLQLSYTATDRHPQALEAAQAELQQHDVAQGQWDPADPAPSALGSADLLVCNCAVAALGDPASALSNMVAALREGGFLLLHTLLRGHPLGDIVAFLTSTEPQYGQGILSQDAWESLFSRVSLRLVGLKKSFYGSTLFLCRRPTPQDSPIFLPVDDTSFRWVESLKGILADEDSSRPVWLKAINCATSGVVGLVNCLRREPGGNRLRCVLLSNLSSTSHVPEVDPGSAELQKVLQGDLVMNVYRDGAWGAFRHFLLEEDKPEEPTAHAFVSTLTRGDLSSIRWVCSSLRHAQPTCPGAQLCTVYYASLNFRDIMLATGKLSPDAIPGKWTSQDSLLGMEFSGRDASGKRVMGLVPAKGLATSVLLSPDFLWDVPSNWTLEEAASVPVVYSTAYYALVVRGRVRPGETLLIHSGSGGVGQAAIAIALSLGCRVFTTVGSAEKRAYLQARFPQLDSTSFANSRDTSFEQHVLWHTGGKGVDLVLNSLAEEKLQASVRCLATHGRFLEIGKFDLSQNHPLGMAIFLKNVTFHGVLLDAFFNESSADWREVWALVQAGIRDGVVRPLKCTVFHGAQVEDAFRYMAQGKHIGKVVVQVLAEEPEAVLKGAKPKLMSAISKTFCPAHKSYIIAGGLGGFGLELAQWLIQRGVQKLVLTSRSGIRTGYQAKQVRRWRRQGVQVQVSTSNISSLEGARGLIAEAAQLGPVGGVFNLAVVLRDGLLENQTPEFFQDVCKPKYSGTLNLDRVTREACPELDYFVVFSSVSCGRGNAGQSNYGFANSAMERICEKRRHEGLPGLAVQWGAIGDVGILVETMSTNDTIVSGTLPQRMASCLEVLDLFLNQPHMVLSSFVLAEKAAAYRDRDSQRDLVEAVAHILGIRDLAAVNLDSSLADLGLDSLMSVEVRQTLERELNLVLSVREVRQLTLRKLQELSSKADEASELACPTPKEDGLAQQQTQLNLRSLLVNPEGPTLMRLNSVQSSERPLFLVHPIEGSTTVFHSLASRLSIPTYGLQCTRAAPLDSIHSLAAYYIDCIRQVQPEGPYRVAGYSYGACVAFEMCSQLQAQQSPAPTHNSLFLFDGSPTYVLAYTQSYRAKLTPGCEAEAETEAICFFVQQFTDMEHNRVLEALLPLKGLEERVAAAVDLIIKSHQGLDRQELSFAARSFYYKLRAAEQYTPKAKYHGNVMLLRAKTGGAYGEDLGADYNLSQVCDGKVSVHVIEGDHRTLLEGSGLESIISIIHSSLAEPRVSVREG

Take `C#Cc1ccc(COC(=O)[C@H](C)NC(=O)[C@H](CCCCNC(=O)[C@@H]2OC(=O)[C@H]2CCCCCC)NC(=O)OCc2ccccc2)cc1` [compound 28]: the concentration for half-maximal inhibition (IC50) in test [1] and in test [2] was above 100 µM each time. Besides, the “reduction (drop) of FAS-TE activity” value at human FAS-TE is listed as ~ 2.5 fold.
As to `CCCCCC[C@@H]1C(=O)O[C@H]1C(=O)NCCCC[C@H](NC(=O)[C@H](C)NC(=O)OCc1ccccc1)C(=O)OCc1ccccc1` [compound 17], the IC50 in test [2] is above 100 µM.
In the case of `CCCCCC[C@]1(C)C(=O)O[C@H]1C(=O)NCCCC[C@H](NC(=O)[C@H](C)NC(=O)OCc1ccccc1)C(=O)OCc1ccccc1` [compound 25], the “excess of inhibitor over probe 28 that resulted in ChT-L signal reduction” value in test [3] is “not able to compete effectively”. In addition, the “excess of inhibitor over probe 28 that resulted in FAS signal reduction” value at FAS is “not able to compete effectively”. The 50% inhibitory concentration (IC50) in test [2] is above 100 µM.
With `CCCCCC[C@@H]1C(=O)O[C@H]1C(=O)NCCCC[C@@H]1NC(=O)N([C@@H](C)C(=O)OCc2ccccc2)C1=O` [compound 22], the IC50 was 7.93 ± 0.21 µM in test [1] and above 100 µM in test [2].
As for `CCCCCC[C@@H]1C(=O)O[C@H]1C(=O)NCCCC[C@H](NC(=O)OCc1ccccc1)C(=O)N[C@@H](C)C(=O)OCc1ccccc1` [compound 21], the IC50 in test [1] and in test [2] was above 100 µM throughout. The “potency against FAS-TE compared to orlistat” value on human FAS-TE (ratio of IC50 values, more potent than orlistat) was found to be 3 X. Also, the “excess of inhibitor over probe 28 that resulted in ChT-L signal reduction” value in test [3] is 2.5 fold. Also, on FAS, the “excess of inhibitor over probe 28 that resulted in FAS signal reduction” value worked out at 10 fold.
Regarding `CCCCCC[C@@H]1C(=O)O[C@H]1C(=O)NCCCC[C@H](NC(=O)CNC(=O)OCc1ccccc1)C(=O)OCc1ccccc1` [compound 18], the “drop in potency against FAS-TE” value at human FAS-TE (relative to derivative 17) is ~ 3 fold. In test [2], this compound came in with a concentration for half-maximal inhibition (IC50) above 100 µM.
In test [2], `CCCCCC[C@@H]1C(=O)O[C@H]1C(=O)NCCCC[C@H](NC(=O)[C@H](C)NC(=O)c1ccc(Br)cc1)C(=O)OCc1ccccc1` [compound 20] gave a concentration for half-maximal inhibition (IC50) above 100 µM.
The compound `CCCCCC[C@@]1(C)C(=O)O[C@@H]1C(=O)NCCCC[C@H](NC(=O)[C@H](C)NC(=O)OCc1ccccc1)C(=O)OCc1ccccc1` [compound 26] returned a half-maximal inhibitory concentration (IC50) in test [2] above 100 µM.
In turn, `CCCCCC[C@@]1(C)C(=O)O[C@H]1C(=O)NCCCC[C@H](NC(=O)[C@H](C)NC(=O)OCc1ccccc1)C(=O)OCc1ccccc1` [compound 27] came in with a half-inhibitory concentration (IC50) in test [2] above 100 µM.
Regarding `CCCCCCCCCCC[C@@H](C[C@@H]1OC(=O)[C@H]1CCCCCC)OC(=O)[C@H](CC(C)C)NC=O` [orlistat, Tetrahydrolipstatin, reference compound], the IC50 in test [1] and in test [2] was above 100 µM throughout.
As for `CCCCCC[C@H]1C(=O)O[C@@H]1C(=O)NCCCC[C@H](NC(=O)OCc1ccccc1)C(=O)N[C@@H](C)C(=O)OCc1ccccc1` [compound 23], the IC50 in test [1] and in test [2] was above 100 µM throughout. Moreover, the “reduction (drop) of FAS-TE activity” value on human FAS-TE was ~ 8 fold. Also, in test [4], the “reduction of proteasome ChT-L activity” value is listed as ~ 8 fold.
In turn, `CCCCCC[C@H]1C(=O)O[C@@H]1C(=O)NCCCC[C@H](NC(=O)CNC(=O)OCc1ccccc1)C(=O)OCc1ccccc1` [compound 24] registered an IC50 in test [2] above 100 µM.

The values are drawn from paper PMC5522751 (Bioorganic & medicinal chemistry, 2017).
